Experimental data as given in ChEMBL document CHEMBL1932971, “Synthesis of uriedo and thiouriedo derivatives of peptide conjugated heterocycles - A new class of promising antimicrobials” (2012).
In brackets after ≈: the same amount, converted by molar mass. Numbered stars: 1 amine (or outer) side, 2 acyl side, 3 side chain; on linkers, the order of the positions; unused ones are H or OH. Peptide text beside a SMILES is read from it. * marks the point of attachment. Piperazinyl(4-(2,3-Cl2Ph)) = Clc1cccc(N2CCN(*)CC2)c1Cl; Thiocarbamoyl(N-4-ClPh) = S=C(Nc1ccc(Cl)cc1)*; Thiocarbamoyl(4-MeOPh) = COc1ccc(NC(=S)*)cc1; Thiocarbamoyl(N-2-FPh) = Fc1ccccc1NC(=S)*; NH(4-MeO-phenyl) = COc1ccc(N*)cc1; NH(4-Cl-phenyl) = Clc1ccc(N*)cc1; X1 = Fc1ccc2c(C3CCN(*)CC3)noc2c1; NH(2-F-phenyl) = Fc1ccccc1N*; CO = O=C([*:1])[*:2]

How the values were obtained:
Assay type in all cases: functional
Xanthomonas oryzae [1] = assay: Antibacterial activity against Xanthomonas oryzae at 30 ug/ml after 24 hrs by agar well diffusion method; settings: read-out: DIZ
Xanthomonas oryzae [2] = assay: Antibacterial activity against Xanthomonas oryzae after 24 hrs by microdilution method
Staphylococcus aureus [3] = assay: Antibacterial activity against coagulase-positive Staphylococcus aureus at 30 ug/ml after 24 hrs by agar well diffusion method; settings: read-out: DIZ
Procedure, shortened: (§1)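 Agar well diffusion. Inocula were grown in nutrient broth at 37 °C for 24 h, then subcultured in nutrient broth at room temperature. Compounds were made as a 1 mg/mL DMSO stock and diluted to 30 µg/mL final. Nutrient agar plates were spread-inoculated and 6 mm wells each got 0.1 mL. Controls were amoxicillin (reference) and DMSO (negative). Incubation was 24 h at 37 °C. Inhibition zone was measured in mm as the mean of three determinations.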

Escherichia coli [4] = assay: Antibacterial activity against Escherichia coli at 30 ug/ml after 24 hrs by agar well diffusion method; settings: read-out: DIZ; procedure, shortened: as §1
Aspergillus niger [5] = assay: Antifungal activity against Aspergillus niger at 30 ug/ml after 72 hrs by agar well diffusion method; settings: read-out: DIZ
Procedure, shortened: (§2)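 Fungal well diffusion. Inocula were subcultured in nutrient broth for one day, then spread on solidified medium. Compounds were made as a 1 mg/mL DMSO stock and diluted to 30 µg/mL final. Each 6 mm well got 0.1 mL. Controls were bavistin (reference) and DMSO (negative). Plates stood for 3 days at room temperature. Inhibition zone was measured in mm as the mean of three determinations.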

Klebsiella pneumoniae [6] = assay: Antibacterial activity against Klebsiella pneumoniae after 24 hrs by microdilution method
Klebsiella pneumoniae [7] = assay: Antibacterial activity against Klebsiella pneumoniae at 30 ug/ml after 24 hrs by agar well diffusion method; settings: read-out: DIZ; procedure, shortened: as §1
Fusarium oxysporum [8] = assay: Antifungal activity against Fusarium oxysporum after 72 hrs by microdilution method
Staphylococcus aureus [9] = assay: Antibacterial activity against coagulase-positive Staphylococcus aureus after 24 hrs by microdilution method
Aspergillus flavus [10] = assay: Antifungal activity against Aspergillus flavus after 72 hrs by microdilution method
Fusarium oxysporum [11] = assay: Antifungal activity against Fusarium oxysporum at 30 ug/ml after 72 hrs by agar well diffusion method; settings: read-out: DIZ; procedure, shortened: as §2
Aspergillus flavus [12] = assay: Antifungal activity against Aspergillus flavus at 30 ug/ml after 72 hrs by agar well diffusion method; settings: read-out: DIZ; procedure, shortened: as §2
Aspergillus niger [13] = assay: Antifungal activity against Aspergillus niger after 72 hrs by microdilution method
Escherichia coli [14] = assay: Antibacterial activity against Escherichia coli after 24 hrs by microdilution method

SMILES	zone of inhibition at 30 µg/mL (Xanthomonas oryzae [1]) [mm]	MIC (Xanthomonas oryzae [2]) [µg/mL]	zone of inhibition at 30 µg/mL (Staphylococcus aureus [3]) [mm]	zone of inhibition at 30 µg/mL (Escherichia coli [4]) [mm]	zone of inhibition at 30 µg/mL (Aspergillus niger [5]) [mm]	MIC (Klebsiella pneumoniae [6]) [µg/mL]	zone of inhibition at 30 µg/mL (Klebsiella pneumoniae [7]) [mm]	MIC (Fusarium oxysporum [8]) [µg/mL]	MIC (Staphylococcus aureus [9]) [µg/mL]	MIC (Aspergillus flavus [10]) [µg/mL]	zone of inhibition at 30 µg/mL (Fusarium oxysporum [11]) [mm]	zone of inhibition at 30 µg/mL (Aspergillus flavus [12]) [mm]	MIC (Aspergillus niger [13]) [µg/mL]	MIC (Escherichia coli [14]) [µg/mL]
O=C(CNC(=S)Nc1ccccc1F)N[C@@H](Cc1ccccc1)C(=O)NCC(=O)N[C@@H](Cc1ccccc1)C(=O)N1CCC[C@H]1C(=O)N1CCC(c2noc3cc(F)ccc23)CC1 ({Thiocarbamoyl(N-2-FPh)}-GFGFP-X1)	41	4.75 (≈ 5.4 µM)	36	41	41	3 (≈ 3.41 µM)	37	4 (≈ 4.55 µM)	4 (≈ 4.55 µM)	4.5 (≈ 5.12 µM)	40	36	3 (≈ 3.41 µM)	4.75 (≈ 5.4 µM)
CC(C)[C@H](NC(=O)CNC(=S)Nc1ccccc1F)C(=O)NCC(=O)N[C@H](C(=O)N1CCC[C@H]1C(=O)N1CCC(c2noc3cc(F)ccc23)CC1)C(C)C ({Thiocarbamoyl(N-2-FPh)}-GVGVP-X1)	36	6.25 (≈ 7.98 µM)	31	35	37	5 (≈ 6.39 µM)	35	6.75 (≈ 8.62 µM)	6.25 (≈ 7.98 µM)	5.5 (≈ 7.03 µM)	35	33	4.75 (≈ 6.07 µM)	7.25 (≈ 9.26 µM)
CC(C)[C@H](NC(=O)CNC(=O)Nc1ccccc1F)C(=O)NCC(=O)N[C@H](C(=O)N1CCC[C@H]1C(=O)N1CCN(c2cccc(Cl)c2Cl)CC1)C(C)C ({NH(2-F-phenyl)-CO}-GVGVP-{Piperazinyl(4-(2,3-Cl2Ph))})	34	7.25 (≈ 9.32 µM)	29	33	35	6 (≈ 7.71 µM)	32	7.5 (≈ 9.64 µM)	7.25 (≈ 9.32 µM)	6.25 (≈ 8.04 µM)	32	31	5.5 (≈ 7.07 µM)	8.25 (≈ 10.6 µM)
CC(C)[C@H](NC(=O)CNC(=O)Nc1ccc(Cl)cc1)C(=O)NCC(=O)N[C@H](C(=O)N1CCC[C@H]1C(=O)N1CCC(c2noc3cc(F)ccc23)CC1)C(C)C ({NH(4-Cl-phenyl)-CO}-GVGVP-X1)	26	8.5 (≈ 10.9 µM)	27	30	33	6.75 (≈ 8.62 µM)	29	8.5 (≈ 10.9 µM)	8.75 (≈ 11.2 µM)	7.5 (≈ 9.57 µM)	32	29	6.5 (≈ 8.3 µM)	9.25 (≈ 11.8 µM)
O=C(CNC(=S)Nc1ccc(Cl)cc1)N[C@@H](Cc1ccccc1)C(=O)NCC(=O)N[C@@H](Cc1ccccc1)C(=O)N1CCC[C@H]1C(=O)N1CCN(c2cccc(Cl)c2Cl)CC1 ({Thiocarbamoyl(N-4-ClPh)}-GFGFP-{Piperazinyl(4-(2,3-Cl2Ph))})	33	6.75 (≈ 7.45 µM)	30	32	34	5 (≈ 5.52 µM)	32	6.25 (≈ 6.9 µM)	6.25 (≈ 6.9 µM)	6.5 (≈ 7.17 µM)	31	30	5 (≈ 5.52 µM)	6.75 (≈ 7.45 µM)
COC(=O)Nc1nc2ccccc2[nH]1 [CARBENDAZIM]					12			25 (≈ 131 µM)		26 (≈ 136 µM)	10	9	22 (≈ 115 µM)	
CC1(C)S[C@@H]2[C@H](NC(=O)[C@H](N)c3ccc(O)cc3)C(=O)N2[C@H]1C(=O)O [AMOXICILLIN]	9	19 (≈ 52 µM)	8	12		20 (≈ 54.7 µM)	8		23 (≈ 62.9 µM)					24 (≈ 65.7 µM)
COc1ccc(NC(=S)NCC(=O)N[C@H](C(=O)NCC(=O)N[C@H](C(=O)N2CCC[C@H]2C(=O)N2CCN(c3cccc(Cl)c3Cl)CC2)C(C)C)C(C)C)cc1 ({Thiocarbamoyl(4-MeOPh)}-GVGVP-{Piperazinyl(4-(2,3-Cl2Ph))})	26		22	27	29		22				24	23		
COc1ccc(NC(=O)NCC(=O)NCC(=O)N[C@@H](Cc2ccccc2)C(=O)N2CCC[C@H]2C(=O)N2CCN(c3cccc(Cl)c3Cl)CC2)cc1 ({NH(4-MeO-phenyl)-CO}-GGFP-{Piperazinyl(4-(2,3-Cl2Ph))})	23		16	25	26		18				22	19		
CC[C@H](C)[C@H](NC(=O)CNC(=O)CNC(=S)Nc1ccc(OC)cc1)C(=O)N1CCC[C@H]1C(=O)N1CCN(c2cccc(Cl)c2Cl)CC1 ({Thiocarbamoyl(4-MeOPh)}-GGIP-{Piperazinyl(4-(2,3-Cl2Ph))})	19		18	23	25		13				23	21		
COc1ccc(NC(=O)NCC(=O)N[C@H](C(=O)NCC(=O)N[C@H](C(=O)N2CCC[C@H]2C(=O)N2CCC(c3noc4cc(F)ccc34)CC2)C(C)C)C(C)C)cc1 ({NH(4-MeO-phenyl)-CO}-GVGVP-X1)	33		23	26	30		27				27	27		
O=C([C@H](Cc1c[nH]c2ccccc12)NC(=S)Nc1ccccc1F)N1CCN(c2cccc(Cl)c2Cl)CC1	10		12	10	11		11				6	12		
O=C(CNC(=O)Nc1ccc(Cl)cc1)NCC(=O)N[C@@H](Cc1ccccc1)C(=O)N1CCC[C@H]1C(=O)N1CCC(c2noc3cc(F)ccc23)CC1 ({NH(4-Cl-phenyl)-CO}-GGFP-X1)	25		21	28	31		23				28	26		
COc1ccc(NC(=O)NCC(=O)N[C@@H](Cc2ccccc2)C(=O)NCC(=O)N[C@@H](Cc2ccccc2)C(=O)N2CCC[C@H]2C(=O)N2CCC(c3noc4cc(F)ccc34)CC2)cc1 ({NH(4-MeO-phenyl)-CO}-GFGFP-X1)	30		28	30	35		30				32	29		
